# KCNQ1 act: potentiates or activates the human KCNQ1 potassium channel; P51787; CHO-K1 KCNQ1, thallium flux FluxOR fluorescence; active compounds read high; B-score at 10 µM; 310,000 tested, 0.35% active;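 active = fluorescence ratio B-score, a plate-corrected score, at least three library SD, with initial intensity B-score within 5 SD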
#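 System: CHO-K1 cells stably expressing KCNQ1 / Medium: assay buffer for compound exposure, DMSO matched across wells / Reagent: thallium- and potassium-containing depolarizing buffer / Compound: one concentration, matched DMSO / Incubation: 20 min compound pretreatment at room temperature / Measured by: kinetic FluxOR fluorescence, 10 s baseline plus 110 s post-stimulus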
# PHOSPHO1 inh: inhibitors of human PHOSPHO1 phosphatase; Q8TCT1; recombinant PHOSPHO1, absorbance phosphatase assay; inhibition, % at 13.3 µM; 290,000 tested, 1.1% active; AID 1565; in the data active = inhibition above about 60%
# KCNK3 block: human KCNK3 channel inhibition, primary screen | O14649 | CHO-KCNK3 thallium flux, FluxOR fluorescence; active compounds read low | B-score at 10 µM | 340,000 tested, 0.84% active;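 active = B-score under library mean minus 4 SD, starting fluorescence ratio at most library mean plus 5 SD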;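 note: more negative B-score means stronger inhibition of thallium flux through KCNK3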
# hERG rescue: compounds protecting human hERG from proarrhythmic drug block; Q12809; CHO-hERG, FluxOR thallium flux, dofetilide IC70 present; activation (rescue from dofetilide block), less the hit threshold, % at 10 µM; 310,000 tested, 0.51% active; AID 1511;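 active = activation above the mean of controls blocked by dofetilide plus 5 SD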;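 note: thallium influx through hERG after potassium depolarization seen as dye fluorescence rise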
# KCNQ1 inh: inhibitors of human KCNQ1 potassium channel | 310,000 tested, 1.3% active | B-score at 10 µM | CHO-K1 KCNQ1, FluxOR thallium flux fluorescence; active compounds read high;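 active = compounds whose thallium flux B-score, printed positive for inhibition, exceeds three library SD while starting fluorescence stays within three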;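 note: channel opened by potassium depolarization with thallium stimulus after 20 min compound exposure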
# KCNK9 block: human KCNK9 channel inhibition. 310,000 tested, 1.2% active. B-score at 10 µM. Q9NPC2. HEK293 KCNK9, FluxOR thallium flux fluorescence; active compounds read low;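 active = ratio B-score over 3 SD below the library mean, with starting fluorescence within 5 SD of its mean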;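 note: negative B-score means less thallium flux so channel inhibition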
# Target sequence (Q9NPC2 whole entry, looked up): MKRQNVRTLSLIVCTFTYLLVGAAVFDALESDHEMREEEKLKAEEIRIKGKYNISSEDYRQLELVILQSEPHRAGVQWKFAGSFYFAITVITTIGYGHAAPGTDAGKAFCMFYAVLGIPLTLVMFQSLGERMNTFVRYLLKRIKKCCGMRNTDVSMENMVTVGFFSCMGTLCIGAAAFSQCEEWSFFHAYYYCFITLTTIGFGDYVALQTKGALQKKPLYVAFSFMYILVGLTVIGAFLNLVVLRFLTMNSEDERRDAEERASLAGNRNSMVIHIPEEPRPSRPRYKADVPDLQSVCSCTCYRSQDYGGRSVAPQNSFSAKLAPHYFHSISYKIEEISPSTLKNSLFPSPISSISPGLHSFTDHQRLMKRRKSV
# KCNK9 block conf: human KCNK9 inhibitor confirmation. 4,900 tested, 43% active. shares compounds with KCNK9 block. inhibition, % at 10 µM. HEK293 KCNK9 cells, FluxOR thallium flux fluorescence;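 active = thallium signal inhibited by more than 5 SD of the compound-free buffer control wells, on both duplicate plates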;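 note: 0% = assay buffer control wells without compound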
# Kir2-1 spec: selectivity of KCNK9 modulators against mouse Kir2.1. shares compounds with KCNK9 block. Kir2.1 cells, FluxOR thallium flux fluorescence. inhibition, % at 10 µM. 4,900 tested, 4% active. AID 492993;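 active = thallium signal drop more than 5 SD beyond the mean of the no-compound control wells, seen in both duplicate plates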;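 note: signal is fluorescence rise after thallium addition divided by baseline fluorescence; plate controls were assay buffer only for no effect and full block by chlorpromazine control for full effect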
# KCNK9 uninduced: second check of KCNK9 modulator effects in non-induced HEK293 cells; shares compounds with KCNK9 block; FluxOR thallium flux; inhibition, % at 10 µM; 4,900 tested, 40% active;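 active = thallium signal drop beyond 5 SD of the untreated control mean, on both duplicate plates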;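 note: plate controls were buffer only IC0 wells for no effect and SID17386958 at its maximal inhibitory level for full effect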
# Numbers without * were called inactive; i = inactive; · = no result shown. Hits are enriched below; roughly 4% of the tested compounds scored in any of these assays.
SMILES,KCNQ1 act,PHOSPHO1 inh,KCNK3 block,hERG rescue,KCNQ1 inh,KCNK9 block,KCNK9 block conf,Kir2-1 spec,KCNK9 uninduced
C=C(C)C1CCC(C)=C1COC(=O)Nc1ccccc1 (configuration not stated),i,0.9,i,-7.2,i,i,i,i,i
CN(CC(=O)Nc1ccc(Cl)c(S(=O)(=O)N(C)C)c1)Cc1ccccc1,i,-31.9,i,-4.8,i,i,·,·,·
COc1ccc(C(=O)NC(=S)Nc2ccc(CN3CCOCC3)cc2)cc1,i,28.8,i,-2.4,i,i,·,·,·
Cc1ccc(C2=NN(CC(=O)NCCN(CC(C)C)CC(C)C)C(=O)CC2)cc1,i,1.1,i,-6.7,i,i,·,·,·
COc1ccc(Oc2nc(C)cc(C)c2S(C)(=O)=O)cc1,i,36.6,i,-9.6,i,i,·,·,·
O=C(NCc1n[nH]c(=S)n1-c1ccc(Br)cc1)c1ccc(S(=O)(=O)N2CCCC2)cc1,i,-64.1,i,-12.4,i,i,·,·,·
Cc1sc2ncnc(N3CCC(C(=O)N(C)CC(=O)Nc4ccccc4Cl)CC3)c2c1C,i,·,i,-22.1,i,i,·,·,·
CC1(c2ccccc2)NC(=O)N(CC(=O)Nc2ccc3c(c2)OCO3)C1=O (configuration not stated),i,9.5,i,-10.0,i,i,·,·,·
CC(=O)Oc1ccc(C(=O)Nc2ccccc2C(=O)Nc2cccc(C(=O)O)c2)cc1,i,-25.6,i,-1.5,i,i,·,·,·
CSc1ncc(Cl)c(C(=O)Nc2cccnc2)n1,i,·,i,-3.9,i,i,·,·,·
CCOc1ccc(N2C(=O)c3cccnc3C2Nc2ccc(C)c(C)c2)cc1 (configuration not stated),i,8.2,i,-11.3,i,i,i,i,i
CCOc1ccc(Br)cc1C1=NN(C(C)=O)C(c2ccc([N+](=O)[O-])s2)O1 (configuration not stated),i,31.6,-10.2*,-7.1,i,-10.3*,63.0%*,i,39.5%*
C=CCC1(CC=C)CCCN1C(=O)c1cc(COc2cccc(OC)c2)on1,i,12.1,i,-5.1,i,i,i,i,i
Cc1c(C(=O)c2ccccc2)oc2ccc3ccccc3c12,i,-14.0,i,-3.9,i,-11.4*,56.5%*,i,39.5%*
O=C(O)C1=CC[C@@H](c2ccc(Cl)cc2)N(S(=O)(=O)c2ccc(Cl)cc2)[C@H]1c1ccc(F)cc1,·,·,i,·,·,·,·,·,·
CN(c1ccccc1)S(=O)(=O)c1cccc(NC(=O)CSc2n[nH]c(N)n2)c1,i,-0.3,i,-21.7,i,i,i,i,i
CCOC(=O)CSc1nc2ccccc2c(=O)n1CC,i,12.4,i,-0.8,i,i,·,·,·
O=S(=O)(c1ccc(Cl)s1)N1CCN(CCc2ccccc2)CC1,i,19.8,i,-7.4,i,i,i,i,i
Cc1c(O)c2ccccc2oc1=O,i,41.6,i,-6.9,i,i,·,·,·
CCCCCCCCCn1c2c(c(=N)c3c1CCC3)CCC2,i,16.6,-18.7*,-35.1,10*,-15.6*,62.0%*,87.0%*,42.5%*
O=C(N[C@@H](Cc1ccccc1)C(=O)NCCc1c[nH]c2ccccc12)c1ccco1,i,15.1,i,-8.9,i,i,·,·,·
c1ccc2oc(-c3csc(NCC4CCCO4)n3)cc2c1 (configuration not stated),i,11.7,i,-6.9,i,i,i,i,i
O=C(Nc1ccc(Br)cc1)c1cccc2c1C(=O)N(C1CCCCC1)C2,i,39.9,i,-9.1,i,i,·,·,·
Cc1sc2ncnc(SCC(=O)c3ccc(Cl)s3)c2c1C,i,23.8,·,-1.9,i,i,·,·,·
O=C(Nc1ccc2c(c1)CCC2)c1cc(S(=O)(=O)Nc2ccc(F)cc2)c(Cl)cc1Cl,i,-15.6,i,-4.1,i,i,·,·,·
Cc1ccc(C)c(NC(=O)CN2C(=O)COc3ccc(S(=O)(=O)N4CCCC4)cc32)c1,i,39.9,i,-6.7,i,i,·,·,·

# Bioassay records as filed in PubChem BioAssay.
